Reference: ChEMBL document CHEMBL4513216, “Probing the Open Global Health Chemical Diversity Library for Multistage-Active Starting Points for Next-Generation Antimalarials” (ACS Infect Dis, 2020)

Experiment: Toxicity liver stage against HepG2, at 10uM
Format: cell-based
Set-up: test concentration 10 uM, cell line HepG2-A16-CD81EGFP
Details: human, HepG2-A16-CD81EGFP cells; read-out: INHIBITION
How it was run: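 Uninfected HepG2-A16-CD81EGFP cells, 3 × 10^3 per well, 1536-well, plated on prespotted compound at 10 μM final, parasite-free screening media added to match infected plates; puromycin 10 μM positive, DMSO 0.5% negative; run in parallel with 48 h PbLuc assay at 37 °C, 5% CO2; viability by CellTiter-Glo luminescence, normalized to controls.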

OCCN(Cc1nc(-c2ccc3c(c2)OCO3)no1)Cc1cccs1
cytotoxicity at 10 µM: -0.191%

CCN(CC)[C@H]1C[C@@H](Cc2cc(CO)on2)C1(C)C
cytotoxicity at 10 µM: 9.12%

COCCN1CCN(C(=O)C[C@@H]2C[C@@H](C(C)C)[C@H](CC#N)C=C2C)CC1
cytotoxicity at 10 µM: 0.788%

NC(=O)CN1CC[C@@]2(O)CCCC[C@H]2[C@@H]1c1ccc2c(c1)OCO2
cytotoxicity at 10 µM: 3.26%

O=C(Nc1cccnc1-n1cc(Br)cn1)C1CCCC1
cytotoxicity at 10 µM: -33.1%

CCCN1CCc2nc(SCc3ccccc3)[nH]c(=O)c2C1
cytotoxicity at 10 µM: 0.279%

COc1cc(C(=O)NCCc2ccc(Cl)cc2)on1
cytotoxicity at 10 µM: -0.295%

CCOc1ncc(NC(=O)c2ccco2)c(OCC)n1
cytotoxicity at 10 µM: -1.76%

O=C(N[C@]12CC1CN(C(=O)c1ccco1)C2)c1ccoc1 (some centres not stated)
cytotoxicity at 10 µM: -1.48%

Cc1ccsc1C(=O)NCC1COCc2c(C)nnn2C1 (configuration not stated)
cytotoxicity at 10 µM: -3.51%

CN1CCN(Cc2cn3c(n2)CN(C(=O)c2ccco2)CC3)CC1
cytotoxicity at 10 µM: -4%

CCOC(=O)C1CCN(C(=O)c2cc(Br)ccc2-n2cnnn2)CC1
cytotoxicity at 10 µM: -2.41%

CCN(CC)c1ncc(S(=O)(=O)c2cccc(C)c2)c(N)n1
cytotoxicity at 10 µM: -0.707%

O=C(c1cccs1)N1CC[C@H](O)[C@@H]1Cc1ccccc1
cytotoxicity at 10 µM: -5.99%

CCC(=O)c1ccccc1NN1c2ccccc2C(=O)C1(C)OC (configuration not stated)
cytotoxicity at 10 µM: 8.57%

Cc1cc(C(F)(F)F)nn1CCCNC(=O)C1CCC1
cytotoxicity at 10 µM: -12.2%

CCCc1nc(NCCCn2ccnc2)c2c(n1)c(C)nn2CC
cytotoxicity at 10 µM: 8.26%

CCc1cc(=O)n(CC(=O)N2CCC(C)CC2)c(-c2cccc(F)c2)n1
cytotoxicity at 10 µM: 7.63%

Cc1c(NC(=O)c2ccc(Br)cc2)c(C(=O)N(C)C)nn1C
cytotoxicity at 10 µM: 3.65%

COCC(=O)N1CCCCC1c1nc(N(C)C)ncc1-c1cc(C)no1 (configuration not stated)
cytotoxicity at 10 µM: 5.93%

COCCC(=O)N1C[C@@H](c2ccc(F)c(F)c2)[C@@]2(CCCC(=O)N2)C1
cytotoxicity at 10 µM: -9.06%

Cc1nc(C2CCN(C(=O)c3cscn3)CC2)c2sccn12
cytotoxicity at 10 µM: -5.16%

NCc1cn(-c2ccccc2C(=O)NCc2ccccc2Cl)cn1
cytotoxicity at 10 µM: -9.94%

COCc1cc(O)nc(C2CCCN(Cc3cccc(Cl)c3Cl)C2)n1 (configuration not stated)
cytotoxicity at 10 µM: -7.47%

COc1ccc(C2(NC(=O)c3ccc(=O)n(C)n3)CCCC2)cc1
cytotoxicity at 10 µM: -0.308%

CC(O)CN1CCC(CN(C)Cc2cc(F)cc3cccnc23)CC1 (configuration not stated)
cytotoxicity at 10 µM: -1.26%

CN(CC(=O)N1CCCC1)C(=O)c1ccccc1F
cytotoxicity at 10 µM: 11.7%

Cc1cc(CN(C)C(=O)C(c2ccccc2)N2CCSCC2)no1 (configuration not stated)
cytotoxicity at 10 µM: -1.49%

COc1ccc2c(c1)CCCC2CC(=O)NCC(C)(C)C(=O)O (configuration not stated)
cytotoxicity at 10 µM: -1.2%

COc1cc2c(nn1)CCN(Cc1noc(CC(C)C)n1)C2
cytotoxicity at 10 µM: -1.02%

COCCOc1ncccc1C(=O)N(C)c1ccc(OC)c(OC)c1
cytotoxicity at 10 µM: -46.7%

CC(C)c1nc(C2CCCN(c3nccc(C(F)(F)F)n3)C2)no1 (configuration not stated)
cytotoxicity at 10 µM: 5.83%

N#Cc1cn(CCN2CCc3ccccc3C2)c(=O)[nH]c1=O
cytotoxicity at 10 µM: 4.47%

COCCn1ccc(NCc2scnc2C)n1
cytotoxicity at 10 µM: -2.9%

CNC(=O)C(NC(C)=O)c1ccc(F)c(F)c1 (configuration not stated)
cytotoxicity at 10 µM: -6.1%

CN(C)CCn1c(=O)oc2ccc(NC(=O)N3CCCCCC3)cc21
cytotoxicity at 10 µM: -3.59%

CN(Cc1cnn(C)c1)Cc1nc(Cc2cccc(Cl)c2)no1
cytotoxicity at 10 µM: 6.53%

COCCN1CCC(NC(=O)Cn2cc(C)c3ccccc32)CC1
cytotoxicity at 10 µM: -0.869%

Cc1nn(C)c(Oc2ccccc2)c1CNC1CCOc2ccccc21 (configuration not stated)
cytotoxicity at 10 µM: 4.88%

Cc1ccc(-c2ccc(C(=O)NCC(N)=O)c(F)c2)cc1
cytotoxicity at 10 µM: -0.758%

COCCCNC(=O)Nc1cccc2c1CCN(S(C)(=O)=O)C2
cytotoxicity at 10 µM: 2.87%

CC(CNC(=O)Nc1ccc(F)cc1-n1cccc1)N1CCOCC1 (configuration not stated)
cytotoxicity at 10 µM: -8.71%

CCc1nncn1CCNC(=O)N1CCCC(Cc2nccn2C)C1 (configuration not stated)
cytotoxicity at 10 µM: 0.548%

Cc1cc(C)c(CNC(=O)NCC2COc3ccccc3C2)c(=O)[nH]1 (configuration not stated)
cytotoxicity at 10 µM: 8.51%

O=C1NCCCCC1NS(=O)(=O)N1CCCCCC1 (configuration not stated)
cytotoxicity at 10 µM: 4.15%

CC(C)c1noc(CN2CCOCC2C)n1 (configuration not stated)
cytotoxicity at 10 µM: 3.95%

COc1cccc(COc2nc(C(C)C)no2)c1
cytotoxicity at 10 µM: -42.4%

COc1ccccc1CN(Cc1nc(C)no1)C1CC1
cytotoxicity at 10 µM: 2.77%

Cc1noc(C)c1CN1CCCC1c1nnc2ccccn12 (configuration not stated)
cytotoxicity at 10 µM: -1.73%

CCNC(=O)N1CCc2ccc(NC(=O)C(C)c3ccsc3)cc21 (configuration not stated)
cytotoxicity at 10 µM: -3.41%

O=S(=O)(N1CCCC1)N(Cc1ccccc1)CC1CCCO1 (configuration not stated)
cytotoxicity at 10 µM: -0.966%

Cc1ccccc1C1(CNc2nnc(C)c(C)c2C#N)CCOCC1
cytotoxicity at 10 µM: -2.1%

O=C(c1ccncn1)N1C[C@@H]2CN(Cc3cccnc3)CCO[C@@H]2C1
cytotoxicity at 10 µM: 7.61%

Cc1cccc(N2CCC3(CCCN(C(=O)Cc4cccnc4)C3)C2)n1 (configuration not stated)
cytotoxicity at 10 µM: 0.824%

CCn1c(CC2CCN(C(=O)c3cc(C(C)C)nn3C)CC2)n[nH]c1=O
cytotoxicity at 10 µM: -58.5%

COCCCC1CCN([C@@H]2c3ccccc3C3(CCNCC3)[C@H]2O)CC1
cytotoxicity at 10 µM: -4.67%

COc1ccccc1N1CCN(C(=O)CSC(C)C)C(C)C1 (configuration not stated)
cytotoxicity at 10 µM: -3.97%

Cn1ccnc1-c1cn(CCCc2csc(N)n2)nn1
cytotoxicity at 10 µM: 0.963%

CCN(CC)CCn1cnc(-c2ccccc2)c1-c1cnn(CC)c1
cytotoxicity at 10 µM: 3.37%

c1cc2c(cc1Cn1cc(C3CCOC3)nn1)OCO2 (configuration not stated)
cytotoxicity at 10 µM: 3.86%

Cc1cc2nc(C(C)C)cc(N3CCC(N(C)C)C3)n2n1 (configuration not stated)
cytotoxicity at 10 µM: -3.88%

CCCc1cnc(C)nc1N1CCC(Cn2cc(C(C)O)nn2)CC1 (configuration not stated)
cytotoxicity at 10 µM: 1.92%

Cc1cc(C)c2nc(CN3CCC(N4CCOC4=O)CC3)cc(O)c2c1
cytotoxicity at 10 µM: -0.213%

CCOCC1CCN(C(=O)C(c2cccc(F)c2)N(C)C)CC1 (configuration not stated)
cytotoxicity at 10 µM: -4.57%

N#Cc1cccc(N2CCC(CO)(CCOc3ccccc3)CC2)n1
cytotoxicity at 10 µM: -42.8%

O=C(N[C@@H]1CCN(c2ncc(Cl)cc2Cl)C[C@H]1O)c1cnccn1
cytotoxicity at 10 µM: -8.92%

CCOC(=O)CC1CCCCN1C(=O)c1cc(C)on1 (configuration not stated)
cytotoxicity at 10 µM: 5.53%

COCCCN1CC2(CCCN(CCn3cc(Cl)cn3)C2)CCC1=O (configuration not stated)
cytotoxicity at 10 µM: 5.97%

CN(Cc1ccsc1)C(=O)CN1CCCC(Cn2cncn2)C1 (configuration not stated)
cytotoxicity at 10 µM: -11.3%

Cc1csc(C2CCCCN2C(=O)c2cc(C)n(C)n2)n1 (configuration not stated)
cytotoxicity at 10 µM: -17.9%

Cc1ccc(-c2cc(CNC(=O)N3CCC(N(C)C)CC3)on2)cc1
cytotoxicity at 10 µM: -10.8%

Cn1nccc1C(=O)Nc1cc(C(F)(F)F)c[nH]c1=O
cytotoxicity at 10 µM: -6.54%

Cc1cc(NC(=O)CNC2CCc3ncnn3C2)no1 (configuration not stated)
cytotoxicity at 10 µM: -6.73%

Nc1cc2c(nn1)CCN(C(=O)C1CCc3ccccc31)C2 (configuration not stated)
cytotoxicity at 10 µM: -6.58%

Cc1cnn(CCNCC(O)COc2ccc3ccccc3c2)c1 (configuration not stated)
cytotoxicity at 10 µM: -6.31%

Cc1cnn(CCC(=O)N2CCCN(c3nc(C)cs3)CC2)c1
cytotoxicity at 10 µM: -4.05%

COc1ccc(OC)c(C(O)CNC(=O)Nc2cccnc2OC)c1 (configuration not stated)
cytotoxicity at 10 µM: -22.4%

CCc1nc(CN(C(C)=O)C2CCN(CC3CCOCC3)C2)no1 (configuration not stated)
cytotoxicity at 10 µM: -3.84%

Cc1nc(C)n(CC2CCCN2CCOc2ccccc2C#N)n1 (configuration not stated)
cytotoxicity at 10 µM: -4.17%

Cn1cc(CC(=O)N2CCCC(n3cncn3)C2)cn1 (configuration not stated)
cytotoxicity at 10 µM: -3.54%

O=C(NCc1ccccc1-n1cccn1)N1CCC(N2CCCC2)C1 (configuration not stated)
cytotoxicity at 10 µM: -0.554%

N#Cc1cnn(-c2ccc(C(=O)N(C3CCCCC3)C3CC3)cc2)c1N
cytotoxicity at 10 µM: -2.54%

COc1ccc(Cl)cc1CC(=O)N1CCN(CC(C)O)CC1 (configuration not stated)
cytotoxicity at 10 µM: -17.1%

O=C(COCc1ccccc1Cl)N1CCCC(n2ccnc2)C1 (configuration not stated)
cytotoxicity at 10 µM: -25.1%

O=C(c1sccc1C1CC1)N1CCN(Cc2cscn2)CC1
cytotoxicity at 10 µM: 1.97%

Cc1nc(CN(C)C2CCN(Cc3cccc(F)c3)C2)no1 (configuration not stated)
cytotoxicity at 10 µM: -15%

Cc1nc2ccccc2nc1CN1CCCCC1Cn1cccn1 (configuration not stated)
cytotoxicity at 10 µM: 3.94%

CC(C)S(=O)(=O)C(C)C(=O)NCc1cccc(N2CCCCC2=O)c1 (configuration not stated)
cytotoxicity at 10 µM: -7.91%

CCNC(c1cccnc1)c1ccc(F)c(F)c1 (configuration not stated)
cytotoxicity at 10 µM: 1.03%

CC(NC(=O)NCc1ccc(Cl)s1)c1ccccn1 (configuration not stated)
cytotoxicity at 10 µM: 1.64%

Cc1noc(C(C)C)c1C(=O)N1CCCN(Cc2cscn2)CC1
cytotoxicity at 10 µM: -3.56%

CCc1nnc(CN2CCN(C(=O)c3ccccn3)CC2)o1
cytotoxicity at 10 µM: 3.49%

Cc1oc(-c2ccco2)nc1CC(=O)N1CCN(C2CCC2)CC1
cytotoxicity at 10 µM: 4.33%

CCC(CO)NCc1ccc(-c2ccc(Cl)cc2)o1 (configuration not stated)
cytotoxicity at 10 µM: 5.24%

C[C@H]1CN2C[C@H](O)CC2CN1Cc1ccc2nccnc2c1 (some centres not stated)
cytotoxicity at 10 µM: -1.23%

Cc1cc(Nc2ccccn2)nc(C2CCCN(CCO)C2)n1 (configuration not stated)
cytotoxicity at 10 µM: 1.26%

Cn1cc(N2C(=O)CC[C@@H]3[C@H]2CCN3CCc2ccccc2)cn1
cytotoxicity at 10 µM: 15.6%

O=C(N1CCCO1)[C@@]12CCO[C@@H]1CCN(Cc1cccnc1)C2
cytotoxicity at 10 µM: -4.26%

c1cncc(CN2CCC3(COCCN(C4CCOCC4)C3)C2)c1 (configuration not stated)
cytotoxicity at 10 µM: 1.46%

COCCn1cc2c(n1)C(CNCc1cccc(OC)c1)OCC2 (configuration not stated)
cytotoxicity at 10 µM: -4.52%

CCN1CCN(C)C2(CCN(Cc3ccsc3)CC2)C1=O
cytotoxicity at 10 µM: 0.317%

CN(C)c1ncc2c(c1C(=O)O)CCN(Cc1ccco1)C2
cytotoxicity at 10 µM: 3.57%

O=C(C1CCOC1)N1C[C@H]2CN(Cc3cccnc3)C(=O)[C@H]2C1 (some centres not stated)
cytotoxicity at 10 µM: -108%

CCOC1COC2(CCN(Cc3ccc(C)cc3)CC2)C1 (configuration not stated)
cytotoxicity at 10 µM: -8.28%

COc1cc(CNCCn2ccnc2)cc2c1OCO2
cytotoxicity at 10 µM: 5.17%

CN(C)C(=O)N1CCN(Cc2cnn(C)c2)CC2(CNC(=O)C2)C1 (configuration not stated)
cytotoxicity at 10 µM: 1.21%

Cc1ccc(C(=O)N2CCn3cc(CN4CCCCC4)nc3C2)o1
cytotoxicity at 10 µM: 4.75%

O=C(CN1CCN(CC(O)C2CC2)CC1)NCc1ccccc1Cl (configuration not stated)
cytotoxicity at 10 µM: 5.23%

CN1C(=O)C2(CCN(S(C)(=O)=O)CC2)c2cc(F)ccc21
cytotoxicity at 10 µM: -106%

CCCC(=O)NC1CCc2c(ccc(=O)n2Cc2csc(C)n2)C1 (configuration not stated)
cytotoxicity at 10 µM: 3.79%

O=C1C[C@@H]2CC[C@H](CN1)N2C(=O)CCc1ccc2c(c1)OCO2
cytotoxicity at 10 µM: -5%

COc1ccc(CN2C[C@@H]3C(CC(=O)N4CCCC4)[C@@H]3C2)cc1 (some centres not stated)
cytotoxicity at 10 µM: -13.8%
